Screens (PubChem BioAssay)
HIV Rev-RRE inh – disrupts HIV-1 Rev binding to RRE RNA. P05866. Rev peptide-RRE RNA binding, FRET. inhibition, % at 8 µM. actives 0.79% (n = 97,000). AID 704;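 active = inhibition above the screen-wide mean plus 3 SD, cut at about 35% in these data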;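 also: 0% = median DMSO wells and 100% = median Neomycin B control wells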
Target sequence (P05866 whole entry, looked up): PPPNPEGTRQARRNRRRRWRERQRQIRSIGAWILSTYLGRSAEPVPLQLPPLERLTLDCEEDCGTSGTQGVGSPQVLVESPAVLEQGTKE
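Probe or stimulus: fluorescein-Rev peptide as binding partner; assay system: Cy5-tagged RRE RNA duplex with fluorescein-tagged Rev peptide; timing: 5 min compound–RNA preincubation, then 15 min with peptide, 25 °C; medium: HEPES pH 7.5 buffer with KCl, MgCl2, NaCl and EDTA; signal: fluorescein-to-Cy5 FRET, 480 nm excitation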
CYP2C9 act – activators of human CYP2C9; actives 1.4% (n = 96,000); AID 1024; recombinant CYP2C9, luciferin-H conversion, luminescence; stronger effect = higher value; factor 1 = untreated enzyme, 0 = blocked; activation factor at 5 µM; P11712;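 active = activation factor of 2 or more for CYP2C9 at a 5 µM dose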;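 also: 0 = sulfaphenazole-blocked wells and 1 = vehicle-only wells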
CYP2C9 inhib – human CYP2C9 inhibition. P11712. CYP2C9 Supersomes, luciferin-H conversion, luminescence. inhibition, % at 5 µM. actives 20% (n = 96,000);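 active = blocking of liver enzyme CYP2C9 beyond about 50% at 5 µM, limit read from the data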
CYP2C19 inhib – blocks human cytochrome P450 2C19; CYP2C19 Supersomes, luciferin-H EGE luminescence, 30 min; inhibition, % at 5 µM; P33261; AID 778; actives 21% (n = 96,000);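 active = CYP2C19 inhibition above a set limit at 5 µM in the primary screen, cut at about 50% in these data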;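 also: plate controls were negative control wells for no effect and 2.5 mM tranylcypromine positive control for full effect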
Target sequence (P33261 whole entry, looked up): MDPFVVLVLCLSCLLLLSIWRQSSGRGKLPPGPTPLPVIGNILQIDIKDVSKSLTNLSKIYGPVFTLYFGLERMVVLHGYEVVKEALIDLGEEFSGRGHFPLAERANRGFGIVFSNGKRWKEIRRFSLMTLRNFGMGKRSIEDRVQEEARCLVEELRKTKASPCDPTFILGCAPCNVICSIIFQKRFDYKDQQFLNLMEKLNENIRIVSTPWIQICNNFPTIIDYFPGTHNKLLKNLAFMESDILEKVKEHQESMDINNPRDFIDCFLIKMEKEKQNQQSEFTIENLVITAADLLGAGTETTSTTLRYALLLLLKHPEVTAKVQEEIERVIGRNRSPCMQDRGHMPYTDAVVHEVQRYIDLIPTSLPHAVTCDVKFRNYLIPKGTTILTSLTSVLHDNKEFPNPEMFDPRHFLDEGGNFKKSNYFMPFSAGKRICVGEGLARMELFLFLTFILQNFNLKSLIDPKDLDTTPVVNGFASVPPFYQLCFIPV
CYP2C19 activ – cytochrome P450 2C19 (human) activation | recombinant CYP2C19, luciferin-H EGE luminescence; stronger effect = higher value; 0 = fully inhibited enzyme, 1 = untreated enzyme | activation factor at 5 µM | 96,000 tested, under 10 active;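 active = activation factor of at least 2 at 5 µM in the primary screen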;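 also: 0 = wells with 2.5 mM tranylcypromine and 1 = vehicle-only wells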
Cav32 inh – inhibitors of human Cav3.2 T-type calcium channel; O95180; Cav3.2-expressing cells, Fluo-4 calcium fluorescence FDSS; stronger effect = lower value; B-score at 10 µM; actives 4% (n = 100,000);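 active = single-dose well whose peak fluorescence ratio is a statistical outlier from its plate by either plate-standardised score or position-corrected B-score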
An asterisk follows results filed as active; x = no result shown. Shown are actives, neighbours in structure and some others; about 27% of the full set was active somewhere.

SMILES	HIV Rev-RRE inh	CYP2C9 act	CYP2C9 inhib	CYP2C19 inhib	CYP2C19 activ	Cav32 inh
C=CCn1cc(C(=O)NCCOC)c(=O)c2cc(S(=O)(=O)N(CC)CC)ccc21	-1.5	0.3	74.9*	1.1	1	1.14
COc1ccc(CCNc2nc(-c3sc(C)nc3C)cs2)cc1OC	2.7	0.8	22.0	26.8	0.7	-1.37
O=C(Nc1nncs1)C1COc2ccccc2O1 (stereo not given)	4.3	0.7	28.2	2.8	1	-0.0373
CCN(CC)c1ccc(C(=O)OCC(=O)NCC2CCCO2)cc1 (stereo not given)	-6.4	0.7	25.5	41.2	0.6	0.396
CCn1nnnc1SCC(=O)N1c2ccccc2CCc2ccccc21	3.7	0.3	70.6*	90.9*	0.1	0.832
O=C(Nc1ccc(Cl)cc1)N1CCN(c2ccccc2)CC1	10.2	x	x	x	x	-2.4
CC(=O)Nc1ccc(NC(=O)CN(c2ccccc2Cl)S(C)(=O)=O)cc1	6.3	1	-2.4	14.1	0.9	-0.227
CCCCOC(=O)Nc1ccc(N2CCCCC2)cc1	2.3	0.5	52.4*	69.8*	0.3	-2.17
COc1ccc(N(Cc2cc3cc(OC)ccc3[nH]c2=O)C(=O)c2cccnc2)cc1	4.8	0.9	7.0	9.8	0.9	0.106
CCN(CC)S(=O)(=O)c1ccc(NC(=O)CN(c2cccc(C)c2)S(C)(=O)=O)cc1	9.6	x	x	x	x	-4.45*
COc1ccc(S(=O)(=O)N2CCCCCC2)cc1C(=O)OCc1c(C)noc1C	4.5	0.1	86.3*	50.1*	0.5	-0.216
CC(C)(C)C(=O)NC(=S)Nc1ccccc1C(=O)Nc1ccccc1	0.9	1	-3.7	17.6	0.8	0.0712
OC(CNC1CCCCC1)CN1CCN(CC(O)CNC2CCCCC2)CC1 (stereo not given)	x	1	-4.4	2.1	1	x
COc1ccc(COn2c(=O)c(C)[n+]([O-])c3ccccc32)cc1OC	1.1	0.3	74.5*	51.8*	0.5	0.848
O=C(NCCCn1ccnc1)C(F)(F)C(F)(F)C(=O)NCCCn1ccnc1	7.5	0	97.7*	15.7	0.8	x
Cc1cccc(C)c1NC(=O)C(c1ccc([N+](=O)[O-])cc1)N1CCCCC1 (stereo not given)	8.1	1.1	-9.3	-0.2	1	-5.57*
COc1ccc(OCCn2c(C)c(/C=N/n3cnnc3)c3ccccc32)cc1	3.0	0.3	74.9*	75.6*	0.2	0.308
CCN(C(=O)CSc1nc2nc(C)cc(C)n2n1)c1cccc(C)c1	2.5	0.9	5.6	-4.2	1	-1.9
OCCN(Cc1ccccc1)Cc1cccc(C(F)(F)F)c1	12.4	0.8	19.7	73.1*	0.3	-1.63
COc1ccc2ccccc2c1C1CC(=O)N2CN(Cc3ccco3)CSC2=C1C#N (stereo not given)	-2.7	0.1	86.5*	55.2*	0.4	0.643
CC(C)c1ccc(NC2(C#N)C(=O)Nc3ccccc32)cc1 (stereo not given)	3.1	1.7	-74.9	33.6	0.7	x
COC(=O)/C=C/C(=O)Nc1cccnc1	10.8	1	-1.1	-7.0	1.1	1.14
O=C(CCl)N(c1ccccc1)c1c[nH]c2ccccc12	-2.1	0.1	94.6*	44.1	0.6	0.698
Clc1ccc(-c2nnc(SCc3ccon3)o2)c(Cl)c1	5.0	0.4	61.9*	96.7*	0	-0.765
COc1ccc(CNC(=O)CSc2nnc(C)s2)cc1	x	1.2	-15.3	0.9	1	0.308
SMILES	HIV Rev-RRE inh	CYP2C9 act	CYP2C9 inhib	CYP2C19 inhib	CYP2C19 activ	Cav32 inh
CC1(C)Cc2c(c(N3CCCC3)nc3sc4c(N5CCN(CCO)CC5)ncnc4c23)CO1	3.7	x	x	x	x	x
O=C(Nc1ccn(Cc2ccccc2F)n1)c1ccc(COc2cc(Cl)ccc2Cl)o1	10.8	0.1	90.9*	60.6*	0.4	-4.91*
CS(=O)(=O)N(CC(=O)N1CCCCC1)c1ccc2c(c1)OCO2	10.5	1	-1.6	25.6	0.7	x
O=C(CCS(=O)(=O)c1ccc(Br)s1)N1CCc2ccccc21	-1.5	1.5	-47.7	24.3	0.8	-0.454
CCOC(=O)c1nnc(-c2cccs2)nc1Oc1ccccc1C(=O)OC	3.6	0.1	94.9*	83.0*	0.2	-0.774
O=C(Nc1ccccc1Sc1ccccc1)c1ccccc1F	13.9	x	x	x	x	-1.61
Fc1ccccc1C(c1nnnn1C1CCCC1)N1CCN(Cc2ccccc2)CC1 (stereo not given)	6.4	x	x	x	x	x
O=C(c1ccc(COc2ccc(Cl)cc2)o1)N1CCN(Cc2ccc3c(c2)OCO3)CC1	0.3	0.4	62.3*	16.0	0.8	-3.29
Cc1cccc2c(=O)cc(C)n(CC(=O)N3CCCCC3)c12	6.3	0.8	23.7	87.9*	0.1	0.28
O=C(NCc1ccccc1)c1c[nH]c2ccc(S(=O)(=O)Nc3ccc4c(c3)OCCO4)cc2c1=O	9.9	0.1	89.1*	32.0	0.7	1.47
Cc1cc(NC(=O)Cn2nc(-c3ccccc3F)ccc2=O)ccc1-n1cnnn1	9.3	0.8	16.7	-2.8	1	0.211
CCn1c(-c2ccco2)nc2ccccc21	5.3	1.3	-29.2	13.1	0.9	0.418
Cc1ccccc1CSCC(Nc1ccc(C(=O)O)cc1[N+](=O)[O-])C(=O)O (stereo not given)	10.3	0.3	69.3*	-1.6	1	1.63
Cc1ccc(NC(=O)c2ccc(OC(=O)CCN3C(=O)c4ccccc4C3=O)cc2)cc1	7.3	1.2	-16.0	5.2	0.9	-0.351
COc1cc(OC)cc(C(=O)N2c3ccc(F)cc3CCC2C)c1 (stereo not given)	1.3	0.8	20.5	53.5*	0.5	-4.56*
O=C(O)CC1NC(=O)N(c2ccc(Cl)cc2)C1=O (stereo not given)	-0.1	1.2	-22.3	-10.1	1.1	-1.93
CCCOc1ccc(N2C(=O)CC(N(CCc3ccc(OC)cc3)C(=O)c3cccc(F)c3)C2=O)cc1 (stereo not given)	3.4	0.4	58.5*	61.8*	0.4	-4.58*
